Compound activity (PubChem BioAssay)
T cell modulator: modulates CD8 T cell binding to vesicles | 2C CD8+ T cell-vesicle binding, flow cytometry; active compounds read low | response (vesicle binding), % at 7 µM | hit rate 0.068% among 330,000;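 active = response, share of CD8 T cells binding vesicles, and their 90th percentile fluorescence all below set limits, cut at about 80% in these data, passing the limit was not always enough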;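 note: values below 100% mean blocked vesicle binding to the CD8+ T cells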
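Benchmarks: naked versus QL9-loaded vesicles / Assay system: purified 2C TCR transgenic mouse naive CD8+ T cells / Technique: high-throughput flow cytometry with anti-B7-1 and anti-CD8 staining / Timing: Cell–vesicle co-incubation 1.5 h at 37 °C, staining 20 min on ice / Read-out: percent CD8+ FL2 mean versus row control / Probe or stimulus: QL9-loaded Drosophila micro-vesicles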
CHT inh: inhibits the human high affinity choline transporter. B-score at 10 µM. Q9GZV3. hit rate 0.86% among 310,000. CHT-expressing cells, membrane potential dye, choline response; active compounds read low. AID 488975;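 active = B-score over 3 SD under the library average, and starting fluorescence ratio not unusually high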;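 note: choline stimulus applied at its EC90 after an EC20 pre-addition; B-score computed on integrated fluorescence ratio after choline addition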
Target sequence (Q9GZV3 whole entry, looked up): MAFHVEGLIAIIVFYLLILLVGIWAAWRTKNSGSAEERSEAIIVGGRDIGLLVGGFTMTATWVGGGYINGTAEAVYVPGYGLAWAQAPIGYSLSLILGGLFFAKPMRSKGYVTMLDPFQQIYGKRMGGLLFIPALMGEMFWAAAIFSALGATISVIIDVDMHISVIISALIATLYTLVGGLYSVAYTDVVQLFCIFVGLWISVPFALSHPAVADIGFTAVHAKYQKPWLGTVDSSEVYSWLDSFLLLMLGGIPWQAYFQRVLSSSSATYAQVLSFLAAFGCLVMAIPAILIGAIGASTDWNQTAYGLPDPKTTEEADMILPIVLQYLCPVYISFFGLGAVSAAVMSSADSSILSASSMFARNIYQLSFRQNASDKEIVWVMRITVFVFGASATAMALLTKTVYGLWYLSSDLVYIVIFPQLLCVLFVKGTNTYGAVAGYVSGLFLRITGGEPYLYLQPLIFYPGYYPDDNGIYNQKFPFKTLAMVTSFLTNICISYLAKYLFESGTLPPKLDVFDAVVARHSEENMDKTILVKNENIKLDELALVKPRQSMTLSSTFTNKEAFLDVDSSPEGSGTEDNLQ
VLA-4 inh: inhibition in a human VLA-4 binding assay; P13612; VLA-4 expressing cells, ligand binding flow cytometry; inhibition, % (about 7 µM as worked out from the volumes in the protocol); hit rate 0.2% among 330,000; AID 2557; in the data active = inhibition above about 50%
CHT allo act: allosterically activates the human high affinity choline transporter; Q9GZV3; CHT-expressing cells, membrane potential dye, choline EC20; active compounds read high; LV-AA mutant CHT in HEK293 cells; B-score at 10 µM; hit rate 0.49% among 310,000;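 active = initial fluorescence not abnormally high and integrated response B-score, plate-corrected, over 3 SD above library mean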
VLA-4 mod pick: confirmation of allosteric modulators of human VLA-4 integrin | hit rate 2% among 1,300 | U937 cells, HUTS-21 LIBS mAb binding, flow cytometry; LDV ligand present at threefold Kd | shares compounds with VLA-4 inh | inhibition, % at 6.7 µM; in the data active = inhibition above about 40%;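 note: 0% = ligand without compound and 100% = no ligand background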
* hit, by the source's call. Sampled rows, rich in hits. Any-hit rate of the full collection: about 1.5%.

For CCc1c(C)c(C#N)c2nc3ccccc3n2c1NCc1ccccn1 the results were T cell modulator 421, CHT inh inactive, VLA-4 inh 4 and CHT allo act inactive.
For COC(=O)CC(NC(=S)NC(=O)c1ccccc1)c1ccc(Br)cc1 (centres undefined) the results were T cell modulator 217, CHT inh inactive, VLA-4 inh 6 and CHT allo act inactive.
NC(=O)NS(=O)(=O)Oc1ccccc1 was read as T cell modulator 396, CHT inh inactive, VLA-4 inh 50*, CHT allo act inactive and VLA-4 mod pick -15.
For c1ccc(CC2CCN(C3=Nc4cccc5cccc3c45)CC2)cc1 the results were T cell modulator 362, CHT inh inactive, VLA-4 inh 8 and CHT allo act inactive.
`O=C(CCSc1nnc(-c2ccncc2)o1)Nc1ccc(Cl)cc1` gave T cell modulator 553, CHT inh inactive, VLA-4 inh 51*, CHT allo act inactive and VLA-4 mod pick 0.
O=C(NCCc1nc2ccccc2[nH]1)/C(=C/c1ccco1)NC(=O)c1ccc(Br)o1 was read as T cell modulator 304, CHT inh inactive, VLA-4 inh 40, CHT allo act inactive and VLA-4 mod pick -3.
For Cn1nc(C(=O)OCC(=O)Nc2sccc2C(N)=O)c2ccccc2c1=O the results were T cell modulator 201, CHT inh inactive, VLA-4 inh -5 and CHT allo act inactive.
`COC(=O)Nc1sc2c(c1C(=O)NCc1ccco1)CCCC2` gave T cell modulator 463, CHT inh inactive, VLA-4 inh 11 and CHT allo act inactive.
Screening COCC(C)n1c(SCC(=O)Nc2oc(C)c3c(C)n[nH]c(=O)c23)nc2ccccc2c1=O (centres undefined) returned T cell modulator 426, CHT inh inactive, VLA-4 inh 7 and CHT allo act inactive.
`CCOc1cc(/C=C2/C(=N)N3C(=NC2=O)SN=C3S(C)(=O)=O)ccc1OS(=O)(=O)c1ccccc1` gave T cell modulator 351, CHT inh -5.6*, VLA-4 inh 18 and CHT allo act inactive.
`CCCNC(=O)c1cc(S(=O)(=O)N2CCCCC2)ccc1N1CCOCC1` gave T cell modulator 200, CHT inh inactive, VLA-4 inh 4 and CHT allo act inactive.
Cc1ccc2oc(=O)n(CC(=O)N3CCOCC3)c2c1 was read as T cell modulator 470, CHT inh inactive, VLA-4 inh 2, CHT allo act inactive and VLA-4 mod pick 1.
Screening O=C(COc1ccc(Cl)cc1Br)Nc1ccncc1 returned T cell modulator 585, CHT inh inactive, VLA-4 inh 5 and CHT allo act inactive.
Screening CCCCNC(=O)Nc1c(C(=O)OCC)[nH]c2ccccc12 returned T cell modulator 282, CHT inh inactive, VLA-4 inh 0 and CHT allo act inactive.
Screening Cc1ccc(S(=O)(=O)C2(C(=O)Nc3ccc4c(c3)OCO4)CC2)cc1 returned T cell modulator 584, CHT inh inactive, VLA-4 inh 51*, CHT allo act inactive and VLA-4 mod pick 1.
For COC(=O)c1c(C)[nH]c(C(=O)C(C)OC(=O)C2CC2C)c1C (centres undefined) the results were T cell modulator 416, VLA-4 inh -15 and VLA-4 mod pick -7.
CN(CC(=O)Nc1cccc(F)c1)C(=O)Cn1c(=O)oc2ccccc21 was read as T cell modulator 196, VLA-4 inh 14 and VLA-4 mod pick 11.
Cc1ccc(NC(=O)CCN2C(=O)NC3(CCCC3)C2=O)cc1S(=O)(=O)N1CCOCC1 was read as T cell modulator 606 and VLA-4 inh -10.
CC(C)c1ccc(NC2CCCN(C(=O)c3cccs3)C2)cc1 (centres undefined) was read as T cell modulator 325, CHT inh inactive, VLA-4 inh -101 and CHT allo act inactive.
COc1ccc(OC)c(C2CC(=O)Nc3cc(OC)c(OC)c(OC)c32)c1 (centres undefined) was read as T cell modulator 233, CHT inh inactive, VLA-4 inh 16, CHT allo act inactive and VLA-4 mod pick 5.
CC1CCCCC1NC(=O)C1CCN(S(=O)(=O)c2ccc(-n3cnnn3)cc2)CC1 (centres undefined) was read as T cell modulator 123, CHT inh inactive, VLA-4 inh 9 and CHT allo act inactive.
For NS(=O)(=O)c1ccc(CCNC(=O)c2ccc3nccnc3c2)cc1 the results were T cell modulator 339 and VLA-4 inh 4.
CC(=O)c1ccc(NS(=O)(=O)c2ccc(N)cc2)cc1 was read as T cell modulator 133, CHT inh inactive, VLA-4 inh 7, CHT allo act inactive and VLA-4 mod pick -3.
Cc1c(O)ccc(NS(=O)(=O)c2ccccc2)c1C was read as T cell modulator 275, CHT inh inactive, VLA-4 inh 15, CHT allo act inactive and VLA-4 mod pick -2.
C[C@]12CCC(=O)C=C1CC[C@@H]1[C@@H]2[C@@H](O)C[C@@]2(C)[C@H]1CC[C@]2(O)C(=O)CO was read as T cell modulator 817, CHT inh inactive, VLA-4 inh 29, CHT allo act inactive and VLA-4 mod pick -1.
Screening CCOC(=O)N1CCC2(CC1)CC(=O)c1cc(O)ccc1O2 returned T cell modulator 231, CHT inh inactive, VLA-4 inh 109*, CHT allo act inactive and VLA-4 mod pick 10.
`COc1ccc(C(=O)/C=C/C(=O)N(CC(=O)NC2CCCCC2)Cc2cccs2)c(O)c1` gave T cell modulator 630, CHT inh inactive, VLA-4 inh 63*, CHT allo act inactive and VLA-4 mod pick 28.
For Cc1[nH]c2ccc(C(=O)OCC(=O)NC3(C#N)CCCCC3)cc2c1C the results were T cell modulator 228, CHT inh inactive, VLA-4 inh 6 and CHT allo act inactive.
O=C(CCC1CCN(C(=O)c2ccco2)CC1)NCc1ccc(F)cc1 was read as T cell modulator 445, CHT inh inactive, VLA-4 inh 5 and CHT allo act inactive.
For CC(C)(C)c1ccc(C(=O)N2CCC(C(=O)NC3CCCCCC3)CC2)cc1 the results were T cell modulator 143, CHT inh -5.1*, VLA-4 inh -5 and CHT allo act inactive.
